# Most compounds without a hit are left out; they make up all but 4.8% or so of the library.
# CHOP UPR activ: activators of apoptotic CHOP UPR arm, primary screen, cell-based, CHO-CHOP luciferase reporter, luminescence, uHTS. UPR activation; percent of tunicamycin response over DMSO baseline. activation, % at 10 µM. 330,000 compounds, 0.34% hits. AID 449763, 2010;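 active = at 10 µM dose, activation of 40% or more, normalized to positive control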
#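 Test system: CHO CHOP reporter cells. Input: 500 CHO-CHOP cells per well. Medium: F12 with 10% FBS. Technique: luciferase luminescence. Measure: percent activation relative to tunicamycin control. Dosing: 10 µM compound, 0.5% DMSO. Timing: 16-18 h cell attachment, then 6 h compound exposure, 37 °C.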
# SKKanGAS inh: S. pyogenes SKKanGAS growth inhibitors in kanamycin, primary screen, streptokinase expression inhibitor project, SKKanGAS strain, BacTiter-Glo luminescence; 6 h; inhibition, % at 7.5 µM; 300,000 compounds, 1.3% hits; AID 1662, 2009;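 active = mean replicate score, as percent of positive control median, at least 50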;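 note: strain carries kanamycin resistance gene driven by streptokinase promoter and grows in 40 µg/ml kanamycin; loss of luminescence reflects streptokinase promoter inhibition or plain growth inhibition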
# UPR XBP1 act: activators of adaptive XBP1 UPR arm, primary screen, cell-based, CHO-XBP1 luciferase reporter, luminescence, uHTS; IRE1-XBP1 UPR activation; percent of tunicamycin response, DMSO as zero; activation, % at 20 µM; 330,000 compounds, 0.33% hits; AID 463104, 2010;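 active = versus positive control, 20 µM dose yields 30% or more activation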
#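 Assay system: CHO-XBP1 luciferase reporter cells; Schedule: 6 h treatment, 37 °C; Detection: glow luminescence from Steady-Glo reagent; Benchmarks: high control tunicamycin 10 µg/mL final, low control DMSO vehicle only.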
# Beta cell apopt: inhibitors of cytokine-induced beta cell apoptosis, primary screen, luminescence. INS-1E cytokine-induced death, ATP luminescence, 48 h; percent of positive-control rescue, neutral wells zero. protection from apoptosis, % (test concentration not listed). 300,000 compounds, 0.8% hits. AID 435005, 2010;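 active = Every replicate reaches about 75%, or at least half do and their mean reaches it too, limit read from the data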;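 note: higher means more ATP so stronger rescue from cytokine killing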
# Mdm2 MdmX PPI: inhibitors of human Mdm2-MdmX association, primary screen, cell-based, luminescence, split luciferase, SaOS-2, uHTS | inhibition, % at 8 µM | 330,000 compounds, 3% hits | AID 485346, 2010 | SaOS-2 split-luciferase Mdm2/MdmX complementation;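 active = inhibition of at least 50% at 8 µM in the primary screen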
# CSC inhib: cancer stem cell viability inhibitors, primary screen, luminescence | cancer stem cell-like cells viability | inhibition, % at 7.5 µM | 300,000 compounds, 1.1% hits | AID 2717, 2010; in the data active = inhibition above about 75%; tested in HMLE shEcad cells
# Mdm2 MdmX conf: Mdm2-MdmX complex disruptors, retested hits, confirmation, luminescence, single concentration; shares compounds with Mdm2 MdmX PPI; inhibition, % at 8 µM; Mdm2-MdmX binding, luminescent assay; 10,000 compounds, 55% hits; in the data active = inhibition above about 40%
# FLuc counter: full-length luciferase signal inhibition, confirmation, counter-screen for Mdm2/MdmX interaction inhibitor project, cell-based, single concentration, SaOS-2; shares compounds with Mdm2 MdmX PPI; SaOS-2 full-length luciferase counterscreen, luminescence; 6,200 compounds, 77% hits; AID 504607, 2011; inhibition, % at 8 µM;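 active = mean inhibition at 8 µM reaching about 37%, which flags the compound as non-specific, limit read from the data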;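 note: p53-null SaOS-2 cells with luciferase driven by a doxycycline-inducible promoter; compound on cells about two nights before reading with doxycycline added after day one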
# Numbers stand for hits; - = inactive; . = no result given.
SMILES,CHOP UPR activ,SKKanGAS inh,UPR XBP1 act,Beta cell apopt,Mdm2 MdmX PPI,CSC inhib,Mdm2 MdmX conf,others
Cc1cc(NC(=S)N(CCN2CCCCC2)Cc2ccco2)ccc1Cl,-,-,-,.,-,.,.,
O=C(c1cc(COc2ccc3c(c2)CCCC3)on1)N1CCCC1,-,-,-,.,-,-,.,
CCSc1nc2sc3c(c2c(=O)[nH]1)CC(C)(CC)OC3 (stereo not drawn),-,-,-,-,-,-,.,
O=C(OCc1c(-c2ccccc2)ncc2ccccc12)c1ccc(F)cc1,-,.,-,-,-,-,.,
CCCCn1c(CCl)nc2cc(S(=O)(=O)N3CCOCC3)ccc21,-,.,-,-,88,-,53,FLuc counter=-
CCOC(=O)/C(=N\O)C1=NC(C)(C)Cc2ccccc21,-,-,-,-,-,-,.,
COc1ccc2nc(C)cc(Sc3nc4ccccc4s3)c2c1,-,-,-,-,78,-,-,
CCOc1ccc(CCNC(=O)c2ccc(Cl)c(S(=O)(=O)N3CCOCC3)c2)cc1OCC,-,-,-,-,-,-,.,
Cc1ccnc(N/N=C/c2ccccc2)n1,-,-,-,-,-,-,.,
COc1ccc2cc(S(=O)(=O)N3CCCC3)ccc2c1,-,-,-,.,-,-,.,
COc1ccc(C2c3ccc(O)cc3Oc3ncn(CCN4CCOCC4)c(=N)c32)cc1OC (stereo not drawn),-,-,-,-,-,-,.,
Cc1csc(NC(=O)CCC(=O)N(CC(=O)NC2CCCCC2)c2ccccc2)n1,-,-,-,-,-,-,.,
NC1=NC[C@H](Cc2ccccc2)N1CCc1cc(C(F)(F)F)cc(C(F)(F)F)c1,-,-,-,-,63.2,-,-,
CC(C)C[C@@]12C(=O)N(c3cccc(Cl)c3)C(=O)N1[C@H](c1ccc(Br)cc1)[C@@H]1C(=O)N(C(C)(C)C)C(=O)[C@@H]12,-,.,-,-,50,-,46,FLuc counter=69
COC(=O)CCCC(=O)N1CCC(CCC(=O)NC2CC2)CC1,-,-,-,-,-,-,.,
CCN1C(=O)[C@H]2[C@@H](c3ccc(-c4ccccc4)cc3)N3CCCC[C@@]3(C(=O)OC)[C@H]2C1=O,-,-,-,-,-,-,.,
C=CCn1c(=O)[nH]c2cc(C(=O)N3CCN(c4cc(C)ccc4C)CC3)ccc2c1=O,-,-,-,-,-,-,.,
Cc1ccccc1OCCC(=O)OCC(=O)NCCc1ccccc1,-,-,-,-,-,-,.,
COc1ccc(C)cc1Nc1n[n+](-c2ccccc2)c(-c2c(OC)ccc3ccccc23)s1,-,.,-,124.2,91.6,86.8,62.3,FLuc counter=-
Cc1cccc(CN2C(=O)/C(=C\c3ccc(C(=O)NCCCN4CCN(C)CC4)cc3)Oc3ccccc32)c1,-,-,-,-,100.3,104.6,56.5,FLuc counter=36.1
CC(=O)c1nn(-c2cccc(Br)c2)cc1C(=O)c1ccc2ccccc2c1,-,-,-,-,63,.,-,
CSc1ncccc1C(=O)OCC(=O)c1ccc(C)s1,-,.,-,-,-,.,.,
CC(C)[C@H](NC(=O)c1ccc(C(C)(C)C)cc1)C(=O)N1CCN(Cc2ccc3c(c2)OCO3)CC1,-,.,-,-,52.3,.,-,FLuc counter=55.0
